Measured values reported in ChEMBL document CHEMBL5696442, “Discovery of type II inhibitors of TGFβ-activated kinase 1 (TAK1) and mitogen-activated protein kinase kinase kinase kinase 2 (MAP4K2)” (J Med Chem, 2015).

Key:
[1] = target: p38 delta/gamma (Homo sapiens) (UniProt O15264+P53778); experiment: Inhibition of p38delta/gamma Lys2 labeling site in human A-375 cells at 5 uM by KiNativ Profiling analysis relative to control; assay type: cell-based
[2] = target: Cyclin-dependent kinase 17 (Homo sapiens) (UniProt Q00537); experiment: Inhibition of PCTAIRE2 Lys2 labeling site in human A-375 cells at 5 uM by KiNativ Profiling analysis relative to control; assay type: cell-based
[3] = target: Tyrosine-protein kinase Fer (Homo sapiens, UniProt P16591); experiment: Inhibition of FER ACT labeling site in human A-375 cells at 5 uM by KiNativ Profiling analysis relative to control; assay type: cell-based
Chain of Tyrosine-protein kinase Fer (P16591 whole entry, looked up): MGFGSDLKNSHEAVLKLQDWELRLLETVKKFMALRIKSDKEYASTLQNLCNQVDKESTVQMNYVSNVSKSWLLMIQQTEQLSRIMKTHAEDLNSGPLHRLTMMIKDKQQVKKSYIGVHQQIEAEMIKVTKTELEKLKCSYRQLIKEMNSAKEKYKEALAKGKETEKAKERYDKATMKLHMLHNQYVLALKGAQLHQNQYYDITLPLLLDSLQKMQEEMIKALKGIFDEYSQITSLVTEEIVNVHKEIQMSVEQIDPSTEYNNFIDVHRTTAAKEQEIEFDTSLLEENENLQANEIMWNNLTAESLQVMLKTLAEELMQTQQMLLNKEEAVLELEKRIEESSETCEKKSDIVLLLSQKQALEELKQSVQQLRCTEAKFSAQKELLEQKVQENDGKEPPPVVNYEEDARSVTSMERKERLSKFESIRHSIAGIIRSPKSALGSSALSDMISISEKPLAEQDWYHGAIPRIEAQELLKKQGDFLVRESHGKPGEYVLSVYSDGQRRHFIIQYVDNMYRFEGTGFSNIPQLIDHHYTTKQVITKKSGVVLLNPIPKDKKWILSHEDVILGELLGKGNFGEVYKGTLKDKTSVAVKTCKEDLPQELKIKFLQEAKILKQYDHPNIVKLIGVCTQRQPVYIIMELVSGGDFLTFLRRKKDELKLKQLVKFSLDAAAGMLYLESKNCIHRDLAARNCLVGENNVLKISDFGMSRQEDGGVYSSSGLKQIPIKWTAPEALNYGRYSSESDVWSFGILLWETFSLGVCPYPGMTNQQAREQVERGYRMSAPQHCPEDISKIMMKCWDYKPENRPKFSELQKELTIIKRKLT

[4] = target: Tyrosine-protein kinase Fyn (Homo sapiens) (UniProt P06241); experiment: Inhibition of FYN ACT labeling site in human A-375 cells at 5 uM by KiNativ Profiling analysis relative to control; assay type: cell-based
Chain of Tyrosine-protein kinase Fyn (Homo sapiens) (P06241 2-537 limits assumed): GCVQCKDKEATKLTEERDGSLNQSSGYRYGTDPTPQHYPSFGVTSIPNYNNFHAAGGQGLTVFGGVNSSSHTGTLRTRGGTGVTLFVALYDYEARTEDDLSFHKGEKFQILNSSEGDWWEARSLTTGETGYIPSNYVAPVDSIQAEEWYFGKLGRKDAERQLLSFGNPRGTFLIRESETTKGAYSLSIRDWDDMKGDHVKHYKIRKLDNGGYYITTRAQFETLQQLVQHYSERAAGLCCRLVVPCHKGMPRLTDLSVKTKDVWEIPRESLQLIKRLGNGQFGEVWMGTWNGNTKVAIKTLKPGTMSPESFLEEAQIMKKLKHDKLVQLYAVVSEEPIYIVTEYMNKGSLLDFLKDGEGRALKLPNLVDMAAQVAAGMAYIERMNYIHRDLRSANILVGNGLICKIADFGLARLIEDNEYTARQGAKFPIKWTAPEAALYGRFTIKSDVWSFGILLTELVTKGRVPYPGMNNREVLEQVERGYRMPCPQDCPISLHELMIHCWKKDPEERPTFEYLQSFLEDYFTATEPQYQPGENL

[5] = target: Aurora kinase B (Homo sapiens) (UniProt Q96GD4); experiment: Inhibition of AurB ATP Loop labeling site in human A-375 cells at 5 uM by KiNativ Profiling analysis relative to control; assay type: cell-based
Chain of Aurora kinase B (Homo sapiens) (Q96GD4 whole entry): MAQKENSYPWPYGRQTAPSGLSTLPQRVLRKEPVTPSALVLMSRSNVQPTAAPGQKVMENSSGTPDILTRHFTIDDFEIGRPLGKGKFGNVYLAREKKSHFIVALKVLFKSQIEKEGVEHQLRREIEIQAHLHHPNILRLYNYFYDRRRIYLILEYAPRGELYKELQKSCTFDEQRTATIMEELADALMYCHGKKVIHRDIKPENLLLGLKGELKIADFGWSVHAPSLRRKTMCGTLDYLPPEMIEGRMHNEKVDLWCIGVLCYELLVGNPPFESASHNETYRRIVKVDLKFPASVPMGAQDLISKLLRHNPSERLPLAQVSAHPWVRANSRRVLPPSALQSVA
Outline: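 Live A375 melanoma cells were treated with compound at 5 or 0.5 μM, then lysed. The lysates were labeled with a lysine-reactive ATP or ADP-biotin probe. Kinase protection from probe labeling was measured by KiNativ.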

[6] = target: Serine/threonine-protein kinase Nek6 (Homo sapiens) (UniProt Q9HC98); experiment: Inhibition of NEK6 Lys2 labeling site in human A-375 cells at 5 uM by KiNativ Profiling analysis relative to control; assay type: cell-based
[7] = target: T1, Inhibitor of nuclear factor kappa-B kinase subunit epsilon (Homo sapiens) (UniProt Q14164); experiment: Inhibition of IKKe Lys2 labeling site in human A-375 cells at 0.5 uM by KiNativ Profiling analysis relative to control; assay type: cell-based
T1 sequence (whole entry): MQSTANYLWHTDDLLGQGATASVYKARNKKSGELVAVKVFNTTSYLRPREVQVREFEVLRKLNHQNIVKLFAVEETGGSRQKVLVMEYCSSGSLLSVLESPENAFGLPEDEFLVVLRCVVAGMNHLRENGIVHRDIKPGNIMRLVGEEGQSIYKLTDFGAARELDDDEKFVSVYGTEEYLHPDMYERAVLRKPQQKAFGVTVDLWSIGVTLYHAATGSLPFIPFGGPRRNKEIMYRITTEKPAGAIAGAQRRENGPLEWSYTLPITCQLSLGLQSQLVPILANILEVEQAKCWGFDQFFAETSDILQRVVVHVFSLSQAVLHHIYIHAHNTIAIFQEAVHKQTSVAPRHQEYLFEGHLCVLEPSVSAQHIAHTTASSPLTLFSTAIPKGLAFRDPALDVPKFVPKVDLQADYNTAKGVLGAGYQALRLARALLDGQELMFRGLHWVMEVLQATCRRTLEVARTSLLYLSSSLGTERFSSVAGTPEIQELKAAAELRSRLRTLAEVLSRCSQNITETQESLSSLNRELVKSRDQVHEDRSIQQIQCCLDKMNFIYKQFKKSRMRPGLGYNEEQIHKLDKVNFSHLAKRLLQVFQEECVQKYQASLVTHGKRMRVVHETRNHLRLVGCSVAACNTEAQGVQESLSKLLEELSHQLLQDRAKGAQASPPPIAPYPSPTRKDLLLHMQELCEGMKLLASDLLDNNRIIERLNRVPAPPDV

[8] = Inhibition of KHS1 Lys2 labeling site in human A-375 cells at 0.5 uM by KiNativ Profiling analysis relative to control; conditions: condition cancer
[9] = target: T2, Kinase suppressor of Ras 2 (Homo sapiens) (UniProt Q6VAB6); experiment: Inhibition of KSR2 ACT labeling site in human A-375 cells at 0.5 uM by KiNativ Profiling analysis relative to control; assay type: cell-based
T2 sequence (whole entry): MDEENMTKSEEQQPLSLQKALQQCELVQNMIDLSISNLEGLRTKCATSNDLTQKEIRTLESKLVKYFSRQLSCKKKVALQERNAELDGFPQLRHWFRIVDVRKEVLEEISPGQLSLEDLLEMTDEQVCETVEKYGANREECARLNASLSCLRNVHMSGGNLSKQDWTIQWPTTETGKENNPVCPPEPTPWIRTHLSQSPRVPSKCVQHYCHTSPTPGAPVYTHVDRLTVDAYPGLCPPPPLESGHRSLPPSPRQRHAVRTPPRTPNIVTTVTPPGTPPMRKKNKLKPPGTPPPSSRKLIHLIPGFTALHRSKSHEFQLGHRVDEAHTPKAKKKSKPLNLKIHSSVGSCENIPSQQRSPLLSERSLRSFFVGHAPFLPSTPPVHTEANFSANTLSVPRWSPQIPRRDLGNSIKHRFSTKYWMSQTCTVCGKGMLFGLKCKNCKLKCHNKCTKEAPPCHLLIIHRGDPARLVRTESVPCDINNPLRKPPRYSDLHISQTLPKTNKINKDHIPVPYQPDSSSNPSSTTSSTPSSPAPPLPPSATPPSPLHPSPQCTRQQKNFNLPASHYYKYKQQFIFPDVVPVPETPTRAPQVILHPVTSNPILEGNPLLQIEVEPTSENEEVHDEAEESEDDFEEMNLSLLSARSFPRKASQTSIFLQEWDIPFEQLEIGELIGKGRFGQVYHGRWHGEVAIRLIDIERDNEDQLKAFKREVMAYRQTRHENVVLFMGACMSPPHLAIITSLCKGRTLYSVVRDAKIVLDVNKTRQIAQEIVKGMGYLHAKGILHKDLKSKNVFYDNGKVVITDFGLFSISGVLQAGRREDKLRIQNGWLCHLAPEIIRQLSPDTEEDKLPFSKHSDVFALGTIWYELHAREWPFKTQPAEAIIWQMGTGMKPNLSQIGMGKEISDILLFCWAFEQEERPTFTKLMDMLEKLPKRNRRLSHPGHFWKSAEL

[10] = target: Serine/threonine-protein kinase ATR (Homo sapiens) (UniProt Q13535); experiment: Inhibition of ATR ATP labeling site in human A-375 cells at 0.05 uM by KiNativ Profiling analysis relative to control; assay type: cell-based
Chain of Serine/threonine-protein kinase ATR (Homo sapiens) (Q13535 whole entry, looked up): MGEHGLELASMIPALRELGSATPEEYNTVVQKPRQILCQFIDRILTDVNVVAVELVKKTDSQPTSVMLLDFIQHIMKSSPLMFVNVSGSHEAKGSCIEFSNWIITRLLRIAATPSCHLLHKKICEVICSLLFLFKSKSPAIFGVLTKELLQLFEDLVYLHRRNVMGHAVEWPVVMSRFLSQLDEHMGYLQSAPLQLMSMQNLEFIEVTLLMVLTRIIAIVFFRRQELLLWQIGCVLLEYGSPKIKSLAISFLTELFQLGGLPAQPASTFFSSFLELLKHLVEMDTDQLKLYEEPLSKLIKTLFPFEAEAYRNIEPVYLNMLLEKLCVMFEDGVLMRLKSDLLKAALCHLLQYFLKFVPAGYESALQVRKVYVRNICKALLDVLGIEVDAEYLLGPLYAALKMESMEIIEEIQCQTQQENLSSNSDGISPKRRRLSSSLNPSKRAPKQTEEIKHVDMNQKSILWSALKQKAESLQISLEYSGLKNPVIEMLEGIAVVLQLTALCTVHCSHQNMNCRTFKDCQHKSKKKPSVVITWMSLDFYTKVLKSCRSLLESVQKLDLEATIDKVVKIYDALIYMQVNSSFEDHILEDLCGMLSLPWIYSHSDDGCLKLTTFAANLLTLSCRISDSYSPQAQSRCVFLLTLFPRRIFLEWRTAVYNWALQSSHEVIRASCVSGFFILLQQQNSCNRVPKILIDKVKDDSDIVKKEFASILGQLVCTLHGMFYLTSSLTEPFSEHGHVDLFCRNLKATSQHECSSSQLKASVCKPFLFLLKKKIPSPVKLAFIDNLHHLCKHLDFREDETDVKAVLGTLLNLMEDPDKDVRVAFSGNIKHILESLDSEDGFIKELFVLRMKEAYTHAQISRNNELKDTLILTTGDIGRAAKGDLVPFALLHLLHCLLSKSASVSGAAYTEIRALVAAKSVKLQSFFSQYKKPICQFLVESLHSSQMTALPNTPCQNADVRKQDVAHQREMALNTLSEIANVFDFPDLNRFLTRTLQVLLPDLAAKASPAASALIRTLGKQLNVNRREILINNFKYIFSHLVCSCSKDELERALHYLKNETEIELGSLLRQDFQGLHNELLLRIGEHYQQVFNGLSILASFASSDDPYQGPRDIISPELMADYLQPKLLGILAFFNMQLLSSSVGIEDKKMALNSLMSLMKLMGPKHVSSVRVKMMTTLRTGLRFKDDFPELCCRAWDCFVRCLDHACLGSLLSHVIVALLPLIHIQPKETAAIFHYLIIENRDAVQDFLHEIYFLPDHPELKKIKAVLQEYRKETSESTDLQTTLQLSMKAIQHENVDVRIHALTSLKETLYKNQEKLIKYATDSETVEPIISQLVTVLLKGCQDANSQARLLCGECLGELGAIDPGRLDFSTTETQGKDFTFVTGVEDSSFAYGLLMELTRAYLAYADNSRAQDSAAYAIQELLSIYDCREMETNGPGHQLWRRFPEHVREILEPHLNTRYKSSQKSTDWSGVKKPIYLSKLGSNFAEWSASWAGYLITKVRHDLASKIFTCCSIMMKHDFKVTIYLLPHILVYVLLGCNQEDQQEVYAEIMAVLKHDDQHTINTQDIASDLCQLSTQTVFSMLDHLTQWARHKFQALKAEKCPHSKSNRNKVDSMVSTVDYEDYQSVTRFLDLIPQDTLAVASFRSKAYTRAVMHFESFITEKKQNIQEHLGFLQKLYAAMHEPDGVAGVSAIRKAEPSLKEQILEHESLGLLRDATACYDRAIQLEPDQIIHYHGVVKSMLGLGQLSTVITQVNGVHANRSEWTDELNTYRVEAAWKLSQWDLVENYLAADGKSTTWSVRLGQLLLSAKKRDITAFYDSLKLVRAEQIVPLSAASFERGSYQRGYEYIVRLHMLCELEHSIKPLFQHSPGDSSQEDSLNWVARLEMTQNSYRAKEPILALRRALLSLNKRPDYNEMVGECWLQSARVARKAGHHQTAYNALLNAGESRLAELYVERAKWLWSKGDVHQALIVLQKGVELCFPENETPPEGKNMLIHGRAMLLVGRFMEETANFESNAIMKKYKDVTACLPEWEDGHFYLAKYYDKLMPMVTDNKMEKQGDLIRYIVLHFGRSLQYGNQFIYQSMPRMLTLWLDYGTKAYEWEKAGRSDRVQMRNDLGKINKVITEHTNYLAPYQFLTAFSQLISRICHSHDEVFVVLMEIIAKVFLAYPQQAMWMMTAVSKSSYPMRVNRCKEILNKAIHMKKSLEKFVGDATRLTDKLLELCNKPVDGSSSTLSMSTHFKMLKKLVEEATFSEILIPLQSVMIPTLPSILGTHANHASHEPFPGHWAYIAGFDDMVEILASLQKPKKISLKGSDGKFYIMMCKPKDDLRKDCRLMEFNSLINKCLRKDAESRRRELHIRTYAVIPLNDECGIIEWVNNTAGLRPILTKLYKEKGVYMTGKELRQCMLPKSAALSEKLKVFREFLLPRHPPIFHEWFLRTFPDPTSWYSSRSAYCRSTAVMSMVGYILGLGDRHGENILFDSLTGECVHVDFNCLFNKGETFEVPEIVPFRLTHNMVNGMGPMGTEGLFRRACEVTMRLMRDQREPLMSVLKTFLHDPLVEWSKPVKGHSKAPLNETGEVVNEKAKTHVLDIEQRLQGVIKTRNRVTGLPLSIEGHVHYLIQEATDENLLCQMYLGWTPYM

[11] = target: Cyclin-dependent kinase 8 (Homo sapiens) (UniProt P49336); experiment: Inhibition of CDK8 Lys2 labeling site in human A-375 cells at 0.05 uM by KiNativ Profiling analysis relative to control; assay type: cell-based
Chain of Cyclin-dependent kinase 8 (Homo sapiens) (P49336 whole entry): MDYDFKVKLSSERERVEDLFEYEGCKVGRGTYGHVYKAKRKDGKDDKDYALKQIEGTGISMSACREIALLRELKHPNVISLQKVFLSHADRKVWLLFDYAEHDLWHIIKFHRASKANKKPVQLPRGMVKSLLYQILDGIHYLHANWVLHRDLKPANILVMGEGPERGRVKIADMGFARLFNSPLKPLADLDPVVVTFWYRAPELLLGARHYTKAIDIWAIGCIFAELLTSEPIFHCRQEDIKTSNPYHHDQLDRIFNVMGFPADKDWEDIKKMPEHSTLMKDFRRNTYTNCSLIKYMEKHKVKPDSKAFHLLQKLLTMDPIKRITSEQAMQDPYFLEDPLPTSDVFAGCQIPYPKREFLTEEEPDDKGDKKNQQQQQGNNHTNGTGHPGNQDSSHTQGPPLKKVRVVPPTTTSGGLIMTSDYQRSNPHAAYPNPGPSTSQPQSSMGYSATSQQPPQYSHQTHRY

Row | Structure (SMILES) | inhibition [1] [%] | inhibition [2] [%] | inhibition [3] [%] | inhibition [4] [%] | inhibition [5] [%] | inhibition [6] [%] | inhibition [7] [%] | inhibition at 0.5 µM [8] [%] | inhibition [9] [%] | inhibition [10] [%] | inhibition [11] [%]
1 | CCN1CCN(Cc2ccc(NC(=O)c3ccc(C)c(Oc4ccnc5[nH]ccc45)c3)cc2C(F)(F)F)CC1 | > 94 | 87 | 96.8 | 89.6 | 31.4 | 6.4 | 35.7 | -0.3 | 8.5 | 7.9 | 32.1
2 | CCN1CCN(Cc2ccc(NC(=O)c3ccc(C)c(/C=C/c4cnc5[nH]ccc5c4OC)c3)cc2C(F)(F)F)CC1 | 52.7 | 27.8 | 74 | > 99 | 48.5 | 3.1 | 16.9 | 36 | 16.8 | -7.3 | -9.4
